According to ChEMBL document CHEMBL1781999, “Lead optimization of aryl and aralkyl amine-based triazolopyrimidine inhibitors of Plasmodium falciparum dihydroorotate dehydrogenase with antimalarial activity in mice” (J Med Chem, 2011):
≈ marks a conversion by molar mass, not a printed value.

Columns and labels:
[1] = Inhibition of His6-tagged recombinant Plasmodium berghei dihydroorotate dehydrogenase expressed in Escherichia coli using L-dihydroorotate as substrate after 10 to 15 mins by DCIP dye-based assay; conditions: in the assay text read “5 to 10 mins” for “10 to 15 mins”
Procedure, shortened: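 Truncated soluble enzyme lacking the N-terminal membrane domain. Final concentrations: 0.2 mM L-dihydroorotate, 0.02 mM CoQD, 0.12 mM DCIP. Reaction started with 10 nM enzyme and read at 600 nm for 5–10 min at 20 °C. Inhibitor 0.01–100 μM in 3-fold steps, in triplicate. IC50 from a three-parameter fit of vi/vo from initial rates.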

Plasmodium falciparum = test: Antimalarial activity against Plasmodium falciparum 3D7 infected in human A positive erythrocytes by [3H]hypoxanthine uptake assay in presence of serum in medium; format: functional, organism-based
Procedure, shortened: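 Growth read by [3H]-hypoxanthine uptake. Each concentration run in quadruplicate and fitted to a four-parameter variable-slope log[I]-response model for 50% growth inhibition.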

[2] = biological target: Dihydroorotate dehydrogenase (quinone), mitochondrial (Homo sapiens, UniProt Q02127); test: Inhibition of His6-tagged recombinant human dihydroorotate dehydrogenase expressed in Escherichia coli using L-dihydroorotate as substrate after 5 to 10 mins by DCIP dye-based assay
Sequence of Dihydroorotate dehydrogenase (quinone), mitochondrial (Q02127 whole entry): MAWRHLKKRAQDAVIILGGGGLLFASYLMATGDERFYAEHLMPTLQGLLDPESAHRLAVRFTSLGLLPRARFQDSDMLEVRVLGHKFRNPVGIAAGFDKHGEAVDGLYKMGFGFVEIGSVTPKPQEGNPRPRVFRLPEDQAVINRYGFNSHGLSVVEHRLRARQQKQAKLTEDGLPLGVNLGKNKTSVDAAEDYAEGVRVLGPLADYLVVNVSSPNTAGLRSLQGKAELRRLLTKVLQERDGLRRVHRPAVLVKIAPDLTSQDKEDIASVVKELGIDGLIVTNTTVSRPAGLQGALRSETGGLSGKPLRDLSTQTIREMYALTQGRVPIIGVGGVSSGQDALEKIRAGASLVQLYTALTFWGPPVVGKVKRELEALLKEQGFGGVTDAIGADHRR

[3] = biological target: T1, Dihydroorotate dehydrogenase (Plasmodium falciparum, UniProt Q54A96); test: Inhibition of His6-tagged recombinant Plasmodium falciparum dihydroorotate dehydrogenase expressed in Escherichia coli using L-dihydroorotate as substrate after 5 to 10 mins by DCIP dye-based assay
T1 sequence (Q54A96 whole entry): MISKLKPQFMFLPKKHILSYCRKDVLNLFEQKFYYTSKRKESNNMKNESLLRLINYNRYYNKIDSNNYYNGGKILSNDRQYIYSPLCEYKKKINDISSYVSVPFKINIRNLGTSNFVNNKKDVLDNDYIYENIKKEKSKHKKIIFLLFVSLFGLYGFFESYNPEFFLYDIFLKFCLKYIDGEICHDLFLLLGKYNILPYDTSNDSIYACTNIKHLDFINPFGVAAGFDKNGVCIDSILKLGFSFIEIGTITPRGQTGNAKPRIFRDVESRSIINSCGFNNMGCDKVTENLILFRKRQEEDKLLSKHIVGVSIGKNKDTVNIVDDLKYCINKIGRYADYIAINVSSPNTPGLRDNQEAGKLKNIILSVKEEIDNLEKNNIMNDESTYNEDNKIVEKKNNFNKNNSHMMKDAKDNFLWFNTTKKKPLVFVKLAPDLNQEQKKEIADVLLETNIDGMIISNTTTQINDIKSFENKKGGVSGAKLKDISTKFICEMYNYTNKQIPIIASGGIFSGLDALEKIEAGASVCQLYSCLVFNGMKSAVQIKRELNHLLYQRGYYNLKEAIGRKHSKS

[4] = Partition coefficient, log D of the compound at pH 7.4 by UV-HPLC analysis; conditions: octanol/water
[5] = Aqueous solubility of the compound in phosphate buffer at pH 6.5; format: physicochemical; conditions: phosphate buffer, read-out: solubility
Procedure, shortened: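 Non-equilibrium solubility. Concentrated DMSO stocks were diluted into pH 6.5 phosphate buffer (final DMSO 1% v/v) and precipitation was monitored by nephelometry. Solubility is given as the concentration range just before a turbidity signal rose above background.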

[6] = Plasma protein binding in human by albumin chromatographic method; format: ADME, cell-free; conditions: read-out: PPB (converted)
Liver microsomes = test: Intrinsic clearance in human liver microsome assessed per mg of protein at 1 uM after 60 mins by LC-MS analysis; format: ADME; conditions: microsomes, 1 h, 1 µM
Procedure, shortened: (§1)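 Microsomal stability. Compound at 1 μM with liver microsomes (0.4 mg/mL protein) in 0.1 M phosphate pH 7.4 at 37 °C. Started with an NADPH-regenerating system plus MgCl2; controls lacked NADPH. Quenched with cold acetonitrile at time points up to 60 min. Parent loss measured by LC-MS and fitted to exponential decay to give CLint.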

Liver = test: Intrinsic clearance in mouse liver microsome assessed per mg of protein at 1 uM after 60 mins by LC-MS analysis; format: ADME; conditions: microsomes, 1 h; procedure, shortened: as §1

## Cc1ccc(Nc2c3c(nc4ncnn24)CCC3)cc1F
[1]
  IC50: 1.3 µM
Plasmodium falciparum
  EC50: 8.3 µM
[2]
  IC50: > 100 µM

## Cc1cc(Nc2ccc(C(F)(F)F)c(C(F)(F)F)c2)n2ncnc2n1
[1]
  IC50: 0.55 µM
Plasmodium falciparum
  EC50: 2.3 µM
[3]
  IC50: 0.54 µM

## Cc1cc(NC2CCCCCCCCCCC2)n2ncnc2n1
[3]
  IC50: 58 µM

## Cc1cc(NC2CC2)n2ncnc2n1
[3]
  IC50: > 100 µM

## COc1cc2c(cc1OC)CC(Nc1cc(C)nc3ncnn13)C2
[1]
  IC50: 41 µM
Plasmodium falciparum
  EC50: 7.7 µM
[3]
  IC50: 4.6 µM

## Cc1cc(Nc2ccc(OC(C)(C)C)cc2)n2ncnc2n1
Plasmodium falciparum
  EC50: > 10 µM
[3]
  IC50: 44 µM

## CCCc1ccc(Nc2cc(C)nc3ncnn23)cc1
[1]
  IC50: 9 µM
Plasmodium falciparum
  EC50: 6.8 µM
[4]
  logD: 3.1
[5]
  solubility: 187 µM (≈ 50 µg/mL)
[6]
  fraction unbound: 0.065
Liver microsomes
  CL: 36 µL/min/mg
[2]
  IC50: > 100 µM
[3]
  IC50: 0.99 µM

## Cc1cc(Nc2ccc(N3CCCC3)cc2)n2ncnc2n1
[1]
  IC50: > 50 µM
Plasmodium falciparum
  EC50: > 20 µM
[3]
  IC50: 3.5 µM

## Cc1cc(NC2CCCC2)n2ncnc2n1
[3]
  IC50: > 100 µM

## Cc1cc(NC2Cc3ccc(F)cc3C2)n2ncnc2n1 (stereo unspecified)
[1]
  IC50: 1.4 µM
Plasmodium falciparum
  EC50: 1.3 µM
[2]
  IC50: > 50 µM
[3]
  IC50: 0.61 µM

## CCc1c(C)nc2ncnn2c1Nc1ccc(OC(F)(F)F)cc1
[1]
  IC50: 5.7 µM
Plasmodium falciparum
  EC50: > 10 µM
[2]
  IC50: > 100 µM

## CCCCCc1ccc(Nc2cc(C)nc3ncnn23)cc1
[1]
  IC50: 22 µM
Plasmodium falciparum
  EC50: > 5 µM
[2]
  IC50: > 100 µM
[3]
  IC50: 0.82 µM

## CCCCc1ccc(Nc2cc(C)nc3ncnn23)cc1
[1]
  IC50: 5.25 µM
Plasmodium falciparum
  EC50: 4.8 µM
[4]
  logD: 3.6
[5]
  solubility: 11 µM (≈ 3.09 µg/mL)
[6]
  fraction unbound: 0.033
Liver microsomes
  CL: 36 µL/min/mg
[2]
  IC50: > 100 µM
[3]
  IC50: 0.28 µM

## Cc1cc(NC2CCCCCCC2)n2ncnc2n1
[3]
  IC50: > 100 µM

## Cc1cc(Nc2ccc(C(C)(C)C)cc2)n2ncnc2n1
[1]
  IC50: 0.4 µM
Plasmodium falciparum
  EC50: 0.32 µM
[4]
  logD: 3.4
[5]
  solubility: 11 µM (≈ 3.09 µg/mL)
[6]
  fraction unbound: 0.068
Liver microsomes
  CL: 43 µL/min/mg
[2]
  IC50: > 100 µM
[3]
  IC50: 0.078 µM

## CCc1ccc(Nc2cc(C)nc3ncnn23)cc1
[1]
  IC50: 3.9 µM
Plasmodium falciparum
  EC50: 3.3 µM
[4]
  logD: 2.6
[5]
  solubility: 25 µM (≈ 6.33 µg/mL)
[6]
  fraction unbound: 0.12
Liver microsomes
  CL: 61 µL/min/mg
[2]
  IC50: > 100 µM
[3]
  IC50: 0.61 µM

## Cc1cc(Nc2ccc3ccccc3c2)n2ncnc2n1
[4]
  logD: 3.2
[5]
  solubility: 45 µM (≈ 12.4 µg/mL)
[6]
  fraction unbound: 0.062

## Cc1cc(Nc2ccc(CC(F)(F)F)cc2)n2ncnc2n1
[1]
  IC50: 8.8 µM
[3]
  IC50: 2.5 µM

## Cc1cc(Nc2ccc(Cl)c(F)c2)n2ncnc2n1
[1]
  IC50: 1.3 µM
Plasmodium falciparum
  EC50: 3.5 µM
[2]
  IC50: > 50 µM
[3]
  IC50: 0.55 µM

## Cc1cc(NC2CCCCC2)n2ncnc2n1
[3]
  IC50: > 100 µM

## Cc1cc(NC2CCc3cc(F)ccc3C2)n2ncnc2n1 (stereo unspecified)
[1]
  IC50: 1.9 µM
Plasmodium falciparum
  EC50: 2.5 µM
[3]
  IC50: 0.63 µM

## Cc1cc(Nc2ccc3[nH]c(C(F)(F)F)nc3c2)n2ncnc2n1
[1]
  IC50: > 50 µM
Plasmodium falciparum
  EC50: 25 µM
[3]
  IC50: 21 µM

## Cc1cc(Nc2ccc3c(c2)OCO3)n2ncnc2n1
[1]
  IC50: 55 µM
Plasmodium falciparum
  EC50: 21 µM
[4]
  logD: 1.6
[5]
  solubility: 186 µM (≈ 50.1 µg/mL)
Liver microsomes
  CL: 11 µL/min/mg
[2]
  IC50: > 100 µM
[3]
  IC50: 1.6 µM

## CCc1cc(Nc2ccc(C(F)(F)F)cc2)n2ncnc2n1
[1]
  IC50: 2 µM
Plasmodium falciparum
  EC50: 2.3 µM
[2]
  IC50: > 100 µM
[3]
  IC50: 0.78 µM

## Cc1cc(NCc2ccc(F)cc2)n2ncnc2n1
Plasmodium falciparum
  EC50: > 10 µM
[3]
  IC50: > 100 µM

## CCCCCCCNc1cc(C)nc2ncnn12
[1]
  IC50: 55 µM
Plasmodium falciparum
  EC50: 13 µM
[3]
  IC50: 8.6 µM

## Cc1cc(NC2CCC2)n2ncnc2n1
[3]
  IC50: > 100 µM

## Cc1cc(Nc2ccc(SC(F)(F)F)cc2)n2ncnc2n1
[1]
  IC50: 1.2 µM
Plasmodium falciparum
  EC50: 0.27 µM
[5]
  solubility: 5 µM (≈ 1.63 µg/mL)
[6]
  fraction unbound: 0.039
Liver microsomes
  CL: < 5 µL/min/mg
Liver
  CL: 119 µL/min/mg
[2]
  IC50: > 50 µM
[3]
  IC50: 0.61 µM

## Cc1cc(NC2Cc3ccc(Br)cc3C2)n2ncnc2n1 (stereo unspecified)
[1]
  IC50: 3.3 µM
Plasmodium falciparum
  EC50: 6.6 µM
[2]
  IC50: > 50 µM
[3]
  IC50: 1.2 µM

## CCc1nc(N)nc(N)c1-c1ccc(Cl)cc1 [PYRIMETHAMINE]
Plasmodium falciparum
  EC50: 0.023 µM
[6]
  fraction unbound: 0.13

## CCc1c(C)nc2ncnn2c1Nc1ccc(C(C)C)cc1
[1]
  IC50: 4.5 µM
Plasmodium falciparum
  EC50: > 10 µM
[2]
  IC50: > 100 µM
[3]
  IC50: 1.7 µM

## Cc1cc(NC2CCCCCC2)n2ncnc2n1
[3]
  IC50: > 100 µM

## CCCCCCCc1ccc(Nc2cc(C)nc3ncnn23)cc1
[1]
  IC50: > 50 µM
Plasmodium falciparum
  EC50: > 5 µM
[3]
  IC50: 24 µM

## Cc1cc(NCCc2ccccc2)n2ncnc2n1
[1]
  IC50: 27 µM
Plasmodium falciparum
  EC50: > 20 µM
[3]
  IC50: 15 µM

## FC(F)(F)c1ccc(Nc2cc(C(F)(F)F)nc3ncnn23)cc1
[1]
  IC50: 2.3 µM
Plasmodium falciparum
  EC50: > 10 µM
[2]
  IC50: > 100 µM
[3]
  IC50: 1.7 µM

## CCCCCCc1ccc(Nc2cc(C)nc3ncnn23)cc1
[1]
  IC50: 20 µM
Plasmodium falciparum
  EC50: > 5 µM
[3]
  IC50: 4.2 µM

## Cc1cc(Nc2ccc(C(C)(C)C#N)cc2)n2ncnc2n1
Plasmodium falciparum
  EC50: 3.7 µM

## Cc1cc(NCc2ccccc2)n2ncnc2n1
Plasmodium falciparum
  EC50: > 10 µM
[3]
  IC50: > 100 µM

## Cc1cc(Nc2ccc(N(C)C)cc2)n2ncnc2n1
[1]
  IC50: 12 µM
Plasmodium falciparum
  EC50: 2.7 µM
[4]
  logD: 2.2
[5]
  solubility: 93 µM (≈ 25 µg/mL)
Liver microsomes
  CL: 9 µL/min/mg
Liver
  CL: 226 µL/min/mg
[2]
  IC50: > 100 µM
[3]
  IC50: 0.82 µM

## FC(F)(F)c1ccc(Nc2cc(Cl)nc3ncnn23)cc1
[1]
  IC50: 0.13 µM
Plasmodium falciparum
  EC50: 3.4 µM
[2]
  IC50: > 100 µM
[3]
  IC50: 0.17 µM
